Shown are actives, neighbours in structure and some others; about 27% of the full set was active somewhere.
CYP2C9 inhib: blockers of cytochrome P450 2C9 activity – biochemical, luminescence, ADME assay, primary screen; CYP2C9 Supersomes, luciferin-H conversion; 96,000 tested, 20% active; AID 777, 2007; inhibition, % at 5 µM; P11712;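 active = blocking of liver enzyme CYP2C9 beyond about 50% at 5 µM, limit read from the data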
Target sequence (P11712 whole entry, looked up): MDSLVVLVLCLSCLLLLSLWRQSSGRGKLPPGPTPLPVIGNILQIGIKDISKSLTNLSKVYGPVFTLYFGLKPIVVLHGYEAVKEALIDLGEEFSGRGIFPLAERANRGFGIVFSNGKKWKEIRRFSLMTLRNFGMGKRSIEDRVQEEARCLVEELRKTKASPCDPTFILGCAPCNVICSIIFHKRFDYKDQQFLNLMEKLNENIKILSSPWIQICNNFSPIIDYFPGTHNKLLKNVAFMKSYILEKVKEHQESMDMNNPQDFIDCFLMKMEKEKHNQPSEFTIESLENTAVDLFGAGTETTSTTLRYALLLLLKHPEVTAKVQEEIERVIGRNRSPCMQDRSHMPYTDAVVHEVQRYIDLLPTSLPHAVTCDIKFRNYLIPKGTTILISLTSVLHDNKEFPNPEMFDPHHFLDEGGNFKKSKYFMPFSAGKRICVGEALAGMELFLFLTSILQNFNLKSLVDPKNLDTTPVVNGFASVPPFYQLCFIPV
CYP2C19 activ: human CYP2C19 activators, primary screen, biochemical, luminescence. Cytochrome P450 2C19 (Homo sapiens), P33261. recombinant CYP2C19, luciferin-H EGE luminescence; stronger effect = higher value; 0 = fully inhibited enzyme, 1 = untreated enzyme. activation factor at 5 µM. 96,000 tested, under 10 active. AID 1025, 2008;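 active = activation factor of at least 2 at 5 µM in the primary screen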
CYP2C19 inhib: blockers of cytochrome P450 2C19 activity – biochemical, luminescence, ADME assay, primary screen. P33261. inhibition, % at 5 µM. CYP2C19 Supersomes, luciferin-H EGE luminescence, 30 min. AID 778, 2007. 96,000 tested, 21% active;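 active = CYP2C19 inhibition above a set limit at 5 µM in the primary screen, cut at about 50% in these data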
CYP2C9 activ: human CYP2C9 activators, primary screen, biochemical, luminescence; Cytochrome P450 2C9 (Homo sapiens), P11712; recombinant CYP2C9, luciferin-H conversion; stronger effect = higher value; factor 1 = untreated enzyme, 0 = blocked; activation factor at 5 µM; 96,000 tested, 1.4% active; AID 1024, 2008;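 active = activation factor of 2 or more for CYP2C9 at a 5 µM dose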
HIV Rev-RRE inh: HIV-1 Rev-RRE binding inhibitors, primary screen, biochemical, FRET, protein-RNA interaction. P05866. Rev peptide-RRE RNA binding. inhibition, % at 8 µM. 97,000 tested, 0.79% active. AID 704, 2007;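 active = inhibition above the screen-wide mean plus 3 SD, cut at about 35% in these data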
Target sequence (P05866 whole entry, looked up): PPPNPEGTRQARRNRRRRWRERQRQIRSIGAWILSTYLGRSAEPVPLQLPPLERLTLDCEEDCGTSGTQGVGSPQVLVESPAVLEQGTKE
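Test system – labelled RRE RNA duplex and labelled Rev peptide · Reagent – labelled Rev peptide · Doses – one concentration, 8 µM nominal · Incubation – 5 + 15 min at 25 °C · Signal – FRET fluorescence readout · Read-out basis – % inhibition of FRET ratio versus controls · Control set – DMSO wells as 0% and neomycin B wells as 100% inhibition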
Cav3 T inh: Cav3.2 calcium influx blockers – cell-based, Fluo-4 calcium fluorescence, FDSS, MLSMR library, primary screen; B-score at 10 µM; Voltage-dependent T-type calcium channel subunit alpha-1H (Homo sapiens), O95180; 100,000 tested, 4% active; Cav3.2-expressing cells; stronger effect = lower value;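 active = single-dose well whose peak fluorescence ratio is a statistical outlier from its plate by either plate-standardised score or position-corrected B-score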
Large screens that a line does not name were inactive; [ ] = another dose, or the depositor's remark.

Cc1ccc(NC(=O)c2ccc(-n3cccn3)c([N+](=O)[O-])c2)cc1C	none
CC(=O)C1=C(NC(=O)c2ccc(F)cc2)CC2C1C2(C)C (stereo unspecified)	none
CC1(OC(=O)c2cccs2)C(=O)C=C2C=C3CCCN3C=C2C1=O (stereo unspecified)	none (no result: CYP2C9 inhib, CYP2C19 activ, CYP2C19 inhib, CYP2C9 activ, HIV Rev-RRE inh)
CCCSCCCNC(=O)Cn1cc2c(n1)CCC(C)C2 (stereo unspecified)	CYP2C19 inhib 51
Oc1ccc(Br)cc1CNn1cnnc1	Cav3 T inh -3.81
CCn1c(Cn2nnc(-c3ccccc3)n2)nnc1SCC(=O)Nc1ccc(N(C)C)cc1	none (no result: HIV Rev-RRE inh)
CNCc1ccccc1Sc1ccc(OC)cc1	CYP2C19 inhib 65 (no result: Cav3 T inh)
Cc1ccc(C(c2nnnn2C(C)(C)C)N2CCC(C)CC2)cc1 (stereo unspecified)	none (no result: CYP2C9 inhib, CYP2C19 activ, CYP2C19 inhib, CYP2C9 activ)
COCC(=O)Nc1nc2ccc(S(C)(=O)=O)cc2s1	CYP2C9 inhib 76.9, CYP2C19 inhib 62.6
CCOc1cc(S(=O)(=O)n2cc(-c3ccc(F)cc3)c(N)n2)cc(OCC)c1OCC	CYP2C9 inhib 75.0, Cav3 T inh -5.49
CC[C@@H]1C=C(C)C[C@H](C)C[C@H](OC)[C@H]2O[C@@](O)(C(=O)C(=O)N3CCCC[C@H]3C(=O)O[C@H](/C(C)=C/[C@@H]3CC[C@@H](O)[C@H](OC)C3)[C@H](C)[C@@H](O)CC1=O)[C@H](C)C[C@@H]2OC	none (no result: CYP2C9 inhib, CYP2C19 activ, CYP2C19 inhib, CYP2C9 activ, HIV Rev-RRE inh)
CCC1(C)Cc2c(sc3nc(SC)n(Cc4ccccc4)c(=O)c23)CO1 (stereo unspecified)	CYP2C9 inhib 90
O=C(N/N=C/c1ccc(Br)o1)/C(=C/c1ccc([N+](=O)[O-])cc1)NC(=O)c1ccccc1	CYP2C19 inhib 52, Cav3 T inh -4.9
Cc1ccc(NC(=O)c2ccc(Cl)c(N3C(=O)C=CC3=O)c2)cc1	CYP2C9 inhib 62
CCOC(=O)CSc1nc2sc3c(c2c(=O)n1C1CCCCC1)CCN(C)C3	none (no result: CYP2C9 inhib, CYP2C19 activ, CYP2C19 inhib, CYP2C9 activ)
O=C(Nc1ccccc1C(=O)Nc1ccc2c(c1)OCO2)c1cccs1	none
COc1ccc(CCNC(=O)NC2CCCCC2)cc1OC	CYP2C19 inhib 82 (no result: Cav3 T inh)
COC(=O)C1=C(N)Oc2cc(C)n(CCCn3ccnc3)c(=O)c2C1c1cccc(Cl)c1 (stereo unspecified)	CYP2C9 inhib 92, CYP2C19 inhib 83 (no result: HIV Rev-RRE inh)
COCCNC(=O)c1c(N)n(CCCn2ccnc2)c2nc3ccccc3nc12	CYP2C9 inhib 89, CYP2C19 inhib 69
CCn1c(CCCNC(=O)c2cccs2)nc2ccccc21	CYP2C19 inhib 76.3
Cc1noc(C)c1COc1ccc(C(=O)OCC(=O)Nc2ccc3ccccc3c2)cc1	CYP2C9 inhib 88, CYP2C19 inhib 65
CCOc1ccccc1N1CCN(CC(O)COc2ccc3c(C)cc(=O)oc3c2)CC1 (stereo unspecified)	none (no result: HIV Rev-RRE inh)
CC(C)c1ccccc1OCCCCCNCCO	CYP2C19 inhib 59.2
O=C1CSC(c2cn(-c3ccccc3)nc2-c2ccc3c(c2)OCCO3)N1CCN1CCOCC1 (stereo unspecified)	CYP2C9 inhib 78, CYP2C19 inhib 81
N#CC1(c2c(O)nc3n(c2=O)CCCS3)CCCCC1	none
Cc1ccccc1NC(=O)C(=O)NCCc1c[nH]c2ccccc12	none (no result: CYP2C9 inhib, CYP2C19 activ, CYP2C19 inhib, CYP2C9 activ, HIV Rev-RRE inh)
Cn1c(C(C#N)C(=O)c2sc3ccccc3c2Cl)nc2ccccc21 (stereo unspecified)	CYP2C9 inhib 71.1
O=C(O)c1cc(S(=O)(=O)N2CCOCC2)ccc1N1CCOCC1	none
Cc1ccc(Cl)cc1N1CCN(S(=O)(=O)c2cnc[nH]2)CC1	CYP2C9 inhib 97, CYP2C19 inhib 99
COc1ccc(-c2csc(NC(C)c3nc4cc(C(=O)NCCCO)ccc4n3Cc3ccc(C)cc3)n2)cc1 (stereo unspecified)	none (no result: CYP2C9 inhib, CYP2C19 activ, CYP2C19 inhib, CYP2C9 activ, HIV Rev-RRE inh)
O=C(OC1C[C@@H]2CC3C[C@H](C1)N2CC3=O)c1c[nH]c2ccccc12 (stereo partly specified)	none (no result: CYP2C9 inhib, CYP2C19 activ, CYP2C19 inhib, CYP2C9 activ, HIV Rev-RRE inh)
CC(NS(=O)(=O)c1ccccc1)C(N)=O (stereo unspecified)	none
CCc1ccc(CN/C=C/C(=O)c2ccc(Br)cc2)cc1	none
O=[N+]([O-])c1cccc(S(=O)(=O)N2CCC(c3nc(-c4ccncc4)no3)CC2)c1	CYP2C9 inhib 59.7
Cc1ccc2c(C)nc(Nc3nc(CSc4nnnn4-c4ccccc4)cc(=O)[nH]3)nc2c1	CYP2C9 inhib 88, CYP2C19 inhib 60 (no result: HIV Rev-RRE inh, Cav3 T inh)
O=C(NCCCN1CCOCC1)c1onc(CSc2ccc(F)c(F)c2)c1C(=O)NCCCN1CCOCC1	none (no result: CYP2C9 inhib, CYP2C19 activ, CYP2C19 inhib, CYP2C9 activ, HIV Rev-RRE inh)
CC(C)(C)NC(=O)CSc1nnc(-c2ccccn2)n1-c1ccccc1	CYP2C19 inhib 53 (no result: HIV Rev-RRE inh)
COc1cc2cc3c(N)c(C(=O)Nc4sc(C)c(C)c4C#N)sc3nc2cc1OC	HIV Rev-RRE inh 100[fluorescence artefact?]
COc1ccc(C(c2nnnn2C2CCCCC2)N2CCN(c3ccc(OC)cc3)CC2)cc1 (stereo unspecified)	CYP2C9 inhib 85, CYP2C19 inhib 72, Cav3 T inh -6.4
O=C(c1ccc(Cl)cc1)N1CCC(O)(CSc2ccccc2)CC1	CYP2C19 inhib 54 (no result: Cav3 T inh)
CCN(CC)S(=O)(=O)c1ccc(NC(=O)CC(NC(C)=O)c2ccccc2)cc1 (stereo unspecified)	CYP2C9 inhib 86
CCN(CC)C(=O)CN1C(=O)COCC1=O	none
O=C(COC(=O)c1ccc(S(=O)(=O)N2CCOCC2)cc1)NC1CCCCCC1	none
Cc1cc(C)c(NC2=NCC(=O)N2C2CCCCC2)c(C)c1	CYP2C9 inhib 85, CYP2C19 inhib 90
COc1ccc(C)cc1NC(=O)CSc1nnc(-c2ccco2)n1N	none (no result: Cav3 T inh)
CCn1c(SCc2cc(=O)[nH]c3ccccc23)nc2c1c(=O)n(C)c(=O)n2C	none (no result: CYP2C9 inhib, CYP2C19 activ, CYP2C19 inhib, CYP2C9 activ, Cav3 T inh)
CC1=CC2=NC(=O)CC(C)(C(=O)N(CC(=O)NC(C)(C)C)Cc3cccs3)N2C=C1 (stereo unspecified)	none (no result: Cav3 T inh)
COc1ccc(C(C(=O)NC2CCCCC2)N(CC2CCCO2)C(=O)C2COc3ccccc3O2)cc1OC (stereo unspecified)	none (no result: CYP2C9 inhib, CYP2C19 activ, CYP2C19 inhib, CYP2C9 activ)
Cc1csc(NC(=O)C2CCCN(S(=O)(=O)c3cnc[nH]3)C2)n1 (stereo unspecified)	none
C[N+]1(C)CCCC(OC(=O)C(O)(c2ccccc2)c2ccccc2)C1 (stereo unspecified)	Cav3 T inh -4.52 (no result: CYP2C9 inhib, CYP2C19 activ, CYP2C19 inhib, CYP2C9 activ, HIV Rev-RRE inh)
CC(=O)Cc1nsc(NC(=O)c2cc(-c3ccccc3Cl)oc2C)n1	none (no result: Cav3 T inh)
CCOC(=O)CSC1=C(C#N)C(c2ccccc2)C(C(C)=O)=C(C)N1 (stereo unspecified)	CYP2C9 inhib 59, CYP2C19 inhib 58
CCc1ccccc1NC(=O)CSc1nnc([C@@H]2CCCN2C(=O)OC(C)(C)C)o1	none
COc1ccc(N(CC(=O)Nc2ccccc2C(=O)NCCc2ccccc2)S(C)(=O)=O)cc1OC	CYP2C9 inhib 99.0, CYP2C19 inhib 82.1
Cc1ccccc1NC(=S)C1=C(O)c2sccc2N(C)S1(=O)=O	CYP2C9 inhib 72
O=C(Nc1ccc(F)c(F)c1)NC1CCCCC1	none
Cc1ccc(NC(=O)C2C3/C=C\CCCCC32)cc1C (stereo unspecified)	none
c1cncc(CNc2c3c(nc4nnnn24)CCCC3)c1	CYP2C19 inhib 68.0 (no result: HIV Rev-RRE inh)
CSc1cccc(NC(=O)c2cnccn2)c1	none
Cc1ccc(CC(=O)Nc2ccccc2N2CCOCC2)cc1C	CYP2C9 inhib 83
